Measured values from ChEMBL document CHEMBL1131499, “Molecular features associated with polyamine modulation of NMDA receptors” (J Med Chem, 1998).

Tests used:
[1] = Dissociation constant (pK1)
[2] = Dissociation constant (pK2)
[3] = Partition coefficient (logP)
[4] = molecular target: Glutamate NMDA receptor (Rattus norvegicus) (UniProt P35439+Q00959+Q00960+Q00961+Q62645+Q8VHN2+Q9R1M7); assay: Enhanced binding of [3H]MK-801 to N-methyl-D-aspartate glutamate receptor in presence of spermine; format: protein-complex assay
Summary of the method: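 Forebrain membranes (minus cerebellum and brainstem) from adult male Sprague–Dawley rats, prepared by buffy-coat centrifugation in 5 mM HEPES/4.5 mM Tris pH 7.6 with EDTA washes, then stored frozen. About 50 μg protein incubated with [³H]MK-801 (final 4–4.5 nM) plus spermine, without added glutamate or glycine, for 2 h at room temperature. Filtered on polyethylenimine-soaked glass fiber filters. Nonspecific binding defined with 100 μM PCP; counted by scintillation.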

NC1CCN(Cc2ccccc2)CC1
pKa [1]: 9.79 | pKa [2]: 7.05 | ΔpK [3]: 2.74

CC1(C)CC(NCCO)CC(C)(C)N1
pKa [1]: 10.5 | pKa [2]: 7.42 | ΔpK [3]: 3.1

CN(C)C1CCNCC1
Sp Max [4]: 44% | pKa [1]: 10.7 | pKa [2]: 7.71 | ΔpK [3]: 2.95

CN1CC2CC1C[C@@H](N)C2 (stereo not given in full)
Sp Max [4]: 8%

C1CCN(C2CCNCC2)CC1 [[1,4']Bipiperidinyl]
pKa [1]: 10.7 | pKa [2]: 7.97 | ΔpK [3]: 2.76

CN(C)C1CC(C)(C)NC(C)(C)C1
pKa [1]: 10.6 | pKa [2]: 7.67 | ΔpK [3]: 2.89

CN1CC2CC1C[C@H](N)C2 (stereo not given in full)
Sp Max [4]: 13%

CNCC(C)CNC
Sp Max [4]: 11% | pKa [1]: 10.6 | pKa [2]: 8.29 | ΔpK [3]: 2.26

C=CCN(CC=C)CCCN(CC=C)CC=C
pKa [1]: 8.8 | pKa [2]: 6.96 | ΔpK [3]: 1.84

NC1CCNCC1
Sp Max [4]: 12% | pKa [1]: 10.6 | pKa [2]: 8.1 | ΔpK [3]: 2.53

NCC(=O)CN
Sp Max [4]: 72% | pKa [1]: 8.32 | pKa [2]: 6.89 | ΔpK [3]: 1.43

C1CCN(CCCN2CCCCC2)CC1
pKa [1]: 10.4 | pKa [2]: 8.33 | ΔpK [3]: 2.06

CC(C)(CN)CN
Sp Max [4]: 5% | pKa [1]: 10.2 | pKa [2]: 7.81 | ΔpK [3]: 2.37

CNCCCNC
Sp Max [4]: 16% | pKa [1]: 10.7 | pKa [2]: 8.68 | ΔpK [3]: 2.02

NCC(O)CN
Sp Max [4]: 35% | pKa [2]: 8.14 | ΔpK [3]: 1.54

CNC1CCN(C)CC1
Sp Max [4]: 2% | pKa [1]: 10.1 | pKa [2]: 7.34 | ΔpK [3]: 2.75

OCCNC1CCN(Cc2ccccc2)CC1
pKa [1]: 9.24 | pKa [2]: 6.67 | ΔpK [3]: 2.57

CN(C)CCCN(C)C
Sp Max [4]: 22% | pKa [1]: 9.81 | pKa [2]: 7.77

CC1(C)CC(N)CC(C)(C)N1
pKa [1]: 10.6 | pKa [2]: 7.9 | ΔpK [3]: 2.73

CN(C)CC(C)(C)CN
pKa [1]: 10.3 | pKa [2]: 7.13 | ΔpK [3]: 3.15

CNCCCN
Sp Max [4]: 15% | pKa [1]: 10.7 | pKa [2]: 8.66 | ΔpK [3]: 2.01

NCCCN
Sp Max [4]: 22% | pKa [1]: 10.6 | pKa [2]: 8.69 | ΔpK [3]: 1.86

NCCCNCCO
Sp Max [4]: 16% | pKa [1]: 10.3 | pKa [2]: 8.19 | ΔpK [3]: 2.09
